This is a sample that favours compounds with a hit; in the whole collection about 2.5% have one here.
ADAM10 inh: inhibits human ADAM10. AID 720582. 370,000 compounds, 0.62% hits. inhibition, % at 7 µM. O14672. recombinant ADAM10, EDANS/DABCYL FRET peptide cleavage, 3 h;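 active means inhibition above a per-campaign cutoff equal to the mean of compounds falling between control-based bounds plus 3 SD, cut at about 20% in these data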;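 further: 0% = DMSO wells while the 100% control is not disclosed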
NR2E3 ag-1: activates human NR2E3 receptor; CHO-S Gal4-NCOR/VP16-NR2E3 two-hybrid, luciferase; inhibition of corepressor binding, % at 3.98 µM; 360,000 compounds, 0.35% hits;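 active means inhibition above the mean of all tested compounds plus 3 SD, cut at about 70% in these data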;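 further: 0% = DMSO with NR2E3 transfected cells and 100% = cells lacking NR2E3 construct; higher means lower luciferase signal from less NR2E3 corepressor binding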
ADAM17 inh: inhibitors of human ADAM17 | recombinant ADAM17, EDANS/DABCYL FRET peptide cleavage | inhibition, % at 6.95 µM | 370,000 compounds, 0.83% hits | AID 720648;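 active means inhibition above the mean of compounds lying between control limits plus 3 SD, set per campaign, cut at about 8.5% in these data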;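 further: 0% = DMSO-only wells as the low control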
Target sequence (P78536 215-824 limits assumed): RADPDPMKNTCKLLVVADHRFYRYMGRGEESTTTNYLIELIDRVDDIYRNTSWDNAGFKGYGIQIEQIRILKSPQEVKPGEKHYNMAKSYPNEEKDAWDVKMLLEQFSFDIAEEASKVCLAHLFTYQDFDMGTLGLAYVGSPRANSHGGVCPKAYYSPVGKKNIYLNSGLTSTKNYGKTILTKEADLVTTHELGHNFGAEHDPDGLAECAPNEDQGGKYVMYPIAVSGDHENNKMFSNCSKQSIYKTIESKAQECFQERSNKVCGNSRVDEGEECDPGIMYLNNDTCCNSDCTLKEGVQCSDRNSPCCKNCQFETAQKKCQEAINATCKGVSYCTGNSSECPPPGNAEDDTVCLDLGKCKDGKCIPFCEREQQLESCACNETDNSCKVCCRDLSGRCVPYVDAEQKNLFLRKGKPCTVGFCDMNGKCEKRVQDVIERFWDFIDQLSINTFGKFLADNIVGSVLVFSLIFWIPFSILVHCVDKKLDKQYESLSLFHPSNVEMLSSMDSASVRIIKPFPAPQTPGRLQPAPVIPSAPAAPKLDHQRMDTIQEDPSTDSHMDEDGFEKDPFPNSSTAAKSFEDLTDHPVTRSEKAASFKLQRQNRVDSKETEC
proKLK7 act: proKLK7 (human) activation, primary screen. P49862. purified proKLK7, EDANS-DABCYL substrate fluorescence; 100% is mature enzyme control, 0% vehicle. activation, % at 7 µM. 370,000 compounds, 0.9% hits. AID 652039;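 active means activation above the mean of all tested compounds plus 3 SD, computed per campaign excluding outliers beyond control limits, cut at about 13% in these data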
JMJD2C inh: blocks human GASC-1 demethylase activity | inhibition, % at 2.35 µM | GST-JMJD2C(1-420) H3K9me3 demethylation, DELFIA europium | 330,000 compounds, 0.069% hits | Q9H3R0;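 active means more than half of a compound's replicate wells show inhibition beyond 50%, single wells judged on their own value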;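 further: signal counts dimethyl H3K9 product captured on neutravidin plate; 0% = median of DMSO wells and 100% = 0.3 times that DMSO median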
NR2E3 ag-2: agonists of human nuclear receptor NR2E3. Q9Y5X4. GST-NR2E3/biotin-RetCOR TR-FRET, 1536-well. inhibition of corepressor binding, % at 4.78 µM. 320,000 compounds, 0.12% hits;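 active means percent inhibition above the cutoff of mean plus 3 SD of all tested compounds, set per screening campaign, cut at about 20% in these data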;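 further: 0% = DMSO wells and 100% = biotin wells as full block of FRET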
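System: GST-tagged NR2E3 plus biotinylated RetCOR corepressor; Buffer or medium: pH 7.5 Tris-based buffer; Probe or stimulus: RetCOR corepressor, biotinylated, 7 nM; Doses: compound at 4.8 µM, single dose; Schedule: 5 h incubation at 4 °C; Technique: time-resolved FRET; Evaluation: percent inhibition of TR-FRET ratio; Replication: one well per compound, singlicate testing.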
proKLK7 act conf: proKLK7 activation, confirmation | shares compounds with proKLK7 act | purified proKLK7, EDANS-DABCYL substrate fluorescence; scaled: vehicle 0, mature enzyme 100 | activation, % at 7 µM | 3,200 compounds, 68% hits | AID 686949;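 active means activation, as change over the incubation, above the mean of all tested compounds plus 3 SD, cut at about 13% in these data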
EDANS-DABCYL int: optically interferes with EDANS-DABCYL signal, flagging KLK7 hits; shares compounds with proKLK7 act; EDANS-DABCYL substrate fluorescence interference, no enzyme, 4 h; solvent 0%, active enzyme control 100%; activation, % at 7 µM; 3,200 compounds, 80% hits;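 active means activation above the all-compound mean plus 3 SD, ignoring values outside control-based bounds, cut at about 4.8% in these data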;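 further: value is the 4 h activation minus the activation read at time zero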
Active calls of the source: *; i = inactive; x = no result shown.

SMILES	ADAM10 inh	NR2E3 ag-1	ADAM17 inh	proKLK7 act	JMJD2C inh	NR2E3 ag-2	proKLK7 act conf	EDANS-DABCYL int
CC(C)c1ccc2[nH]c3c(c2c1)CCCC3=O	-369	-2	-119	14*	3	0	-5	-3
Cc1ccccc1NC(=O)Nc1ccc2c(c1)C(=O)N(C)[C@H]1CC[C@H](CC(=O)NCC3CC3)O[C@@H]1CO2	5	x	-10	0	x	x	x	x
CN1CCCC1CCNc1ccc2sc3ccccc3c(=O)c2c1 (stereo not drawn)	-15	-9	-3	0	-4	-1	x	x
N#Cc1cccc(NC(=O)c2cncn2-c2ccccc2)c1	-5	-31	1	0	12	-3	x	x
CCOC(=O)c1[nH]c2ccc(C)cc2c1N	-10	-27	-5	-4	-5	-8	x	x
CCN1CCN(c2cc3c(cc2F)c(=O)c(S(=O)(=O)c2ccccc2)cn3C)CC1	-346	-30	-90	13*	9	-7	3	3
N=C1/C(=C\c2coc3ccccc3c2=O)C(=O)N=C2SC=CN12	-33	-46	-19	23*	38	-2	33*	32*
O=C(Nc1nc2nccc(-c3ccccc3)n2n1)C(Cl)(Cl)Cl	i	-13	i	39*	6	2	47*	46*
CCN(CC)C(=O)[C@H]1C[C@H](CC(=O)NCC23CC4CC(CC(C4)C2)C3)C(=O)N2CCc3c([nH]c4cc(-c5ccco5)ccc34)[C@]12C	-107	-27	-30	-7	x	x	x	x
COc1ccc(-c2oc3c(c2C#CC2(O)CCCCC2)C(OC(C)=O)CCC3)cc1 (stereo not drawn)	-17	-10	-5	0	x	x	x	x
CN1C(=O)SC(Nc2cccc3ccccc23)C1=O (stereo not drawn)	-72	-11	-23	74*	5	1	88*	85*
COc1ccc(-c2ccc(C3C(C#N)=C(N)Oc4n[nH]c(C)c43)o2)cc1 (stereo not drawn)	-58	-20	-12	14*	7	2	9	9.0*
Cc1ccc(S(=O)(=O)NN2C(=O)c3ccccc3NC2C)cc1 (stereo not drawn)	i	-6	-194	39*	0	-2	11	11*
Cc1[nH]c2ccccc2c1C(=O)CN1C(=O)NC2(CCCCCC2)C1=O	4	-21	3	0	1	1	x	x
COc1cccc(Nc2nc3cc(OC)ccc3cc2C#N)c1	-280	-15	-66	29*	1	4	56*	61*
CCOc1ccccc1OCCCC(=O)N1CCN(S(=O)(=O)c2ccc(Cl)cc2)CC1	-7	4	-3	0	-12	0	x	x
O=C1[C@@H]2Cc3c([nH]c4ccccc34)C(c3ccccc3)N2C(=O)CN1C1CCN(Cc2ccccc2)CC1 (stereo partly drawn)	11	17	3	6	14	2	x	x
CCOC(=O)N1CCN(C(=O)C[C@H]2C[C@@]3(C(=O)OC)C(=C[C@H](COCc4ccccc4)O[C@@H]3C)N(Cc3cccc4ccccc34)C2=O)CC1	7	x	3	0	x	x	x	x
C=CC[C@H](CC(=O)N(CCO)Cc1ccccc1)C(=O)N[C@@H](COC(=O)[C@H](CC=C)CC(=O)OC(C)(C)C)Cc1c[nH]c2ccccc12	13	-13	5	0	-5	x	x	x
O=C(NCC(=O)N1CC=C(c2ccccc2)CC1)c1ccco1	-7	-28	-4	0	5	-1	x	x
Cc1coc2c(C)c3oc(=O)c(CCC(=O)N[C@H](C(=O)O)C(C)C)c(C)c3cc12	-303	11	-77	16*	x	x	8	10*
CC1CCCC(C)N1CCCNC(=O)c1cc2c(s1)-c1ccccc1OC2 (stereo not drawn)	i	-22	i	69*	21	6	62*	63*
Nc1ccc2nc3c(=O)n(C4CCCCC4)c(=O)[nH]c3nc2c1	-9	-58	-4	14*	19	-7	8	7.6*
CCOC(=O)[C@]12CCC=C1N(Cc1ccc(Cl)cc1Cl)C(=O)[C@H](CC(=O)NCc1cccc3ccccc13)C2	6	-5	2	0	x	x	x	x
CCCCNc1nc(-c2ccccc2)cc(C(F)(F)F)c1C(N)=O	-244	-31	-77	19*	-2	7	-5	-5
COc1cc(/C=C/c2ccc3cccc([N+](=O)[O-])c3n2)ccc1OCC(=O)O	-4	-13	-1	0	-5	-4	x	x
Cc1ccc(S(=O)(=O)Nc2ccc(Cl)cc2O)cc1	4	x	0	0	x	x	x	x
